High-throughput results as filed in PubChem BioAssay.
In the library only some 4.3% were active in any assay of this set; here they are far more common.
TAAR1 ag = agonists of human TAAR1 | Q96RJ0 | CHO RD-HGA16 TAAR1, Fluo-8 calcium fluorescence; vehicle wells 0%, saturating PEA agonist 100% | activation, % at 3 µM | 360,000 compounds, 0.99% hits;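 active = activation above the mean activation of all test compounds in the run plus 3 SD, cut at about 38% in these data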
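System: CHO-derived RD-HGA16 cells with stable Gα16 and human TAAR1 / Times: 17-24 h plating, Fluo-8 75 min 37 °C, 30 min RT / Technique: calcium-sensitive Fluo-8 signal, excitation 470-495, emission 515-575 nm / Measure: % activation relative to PEA EC100 response / Benchmarks: DMSO and PEA EC100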
TAAR1 antag = human TAAR1 antagonism; Q96RJ0; CHO RD-HGA16 TAAR1, Fluo-8 calcium fluorescence, antagonist; inhibition, % at 3 µM; 360,000 compounds, 1.5% hits;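 active = inhibition above a per-plate cutoff, the mean inhibition of test compounds on that plate plus 3 SD, cut at about 49% in these data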;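 also: 0% = DMSO plus EC80 beta-PEA response and 100% = DMSO alone without agonist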
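Assay system: RD-HGA16 CHO cells with stable hTAAR1 and Gα16 / Reagent: EC80 β-phenethylamine stimulus / Doses: 3 µM, single point / Timing: dye loading 75 min at 37 °C, then 30 min room temperature / Measured by: Fluo-8 intracellular calcium dye fluorescence, real-time kinetic reads / Controls: vehicle wells and EC80 agonist wells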
MC4R barr agon = activates human MC4R beta-arrestin recruitment. 360,000 compounds, 0.98% hits. activation, % at 8.9 µM. P32245. AID 540308. U2OS MC4R beta-arrestin complementation, luminescence; percent of melanotan II response, DMSO zero;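 active = activation above a per-plate cutoff, the mean activation of sample wells on that plate plus 3 SD, cut at about 8% in these data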
HTR2A ag = mouse HTR2A agonism via beta-arrestin recruitment | P35363 | CHO-K1 mHTR2A beta-arrestin complementation, luminescence; percent of 30 µM serotonin response | activation, % at 7.6 µM | 360,000 compounds, 0.66% hits;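 active = activation above a run cutoff, the mean activation of all tested compounds plus 3 SD, cut at about 14% in these data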;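 also: 0% = plate median of compound wells and 100% = 30 µM serotonin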
MC4R antagonist = blocks human MC4R cAMP signaling; P32245; MC4R-expressing cells, MTII-stimulated cAMP, LANCE TR-FRET; AID 540295; inhibition, % at 6.5 µM; 360,000 compounds, 0.48% hits;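 active = inhibition above its plate's cutoff, the mean of tested wells on that plate plus 3 SD, cut at about 29% in these data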;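 also: 0% = Melanotan II alone and 100% = Melanotan II plus saturating MCL0020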
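Material: human MC4R-expressing U2OS cells. Probe or stimulus: Melanotan II challenge. Dosing: 6.5 µM single dose. Times: 30-min compound, 1-h challenge, 1-h detection, room temperature. Technique: TR-FRET with Eu-cAMP and labeled anti-cAMP, 671 nm. Replication: singlicate.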
Beta2AR agonist = agonists of human beta-2 adrenergic receptor inducing internalization. P07550. Am2.2-beta2AR cells, FAP receptor internalization, flow cytometry. response, % (test concentration not listed). 340,000 compounds, 0.43% hits. AID 504454;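 active = response above a set limit, near 3 SD of response in nonfluorescent compounds, cut at about 42% in these data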
Target sequence (P07550 whole entry, looked up): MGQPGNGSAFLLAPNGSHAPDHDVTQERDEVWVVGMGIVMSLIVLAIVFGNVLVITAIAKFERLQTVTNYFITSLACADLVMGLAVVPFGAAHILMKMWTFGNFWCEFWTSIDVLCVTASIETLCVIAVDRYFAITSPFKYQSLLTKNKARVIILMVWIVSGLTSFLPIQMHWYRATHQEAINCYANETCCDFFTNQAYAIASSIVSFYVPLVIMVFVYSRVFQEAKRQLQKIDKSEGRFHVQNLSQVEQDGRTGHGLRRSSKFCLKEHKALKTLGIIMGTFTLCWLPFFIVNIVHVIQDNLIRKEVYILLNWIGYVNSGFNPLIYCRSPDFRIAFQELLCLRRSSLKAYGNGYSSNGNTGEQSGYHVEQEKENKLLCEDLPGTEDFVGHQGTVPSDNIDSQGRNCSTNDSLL
* = called active by the depositor.

Results for Nc1nccc(-c2cc(-c3ccc(Cl)cc3Cl)no2)n1 ?
TAAR1 ag: 0; TAAR1 antag: -12; MC4R barr agon: 0; HTR2A ag: -1; MC4R antagonist: 7; Beta2AR agonist: -12

How did CN(C)c1ccc(/C=C/C(=O)c2ccc(O)cc2)cc1 do in these assays?
TAAR1 ag: 49*; TAAR1 antag: 31; MC4R barr agon: 2; HTR2A ag: -5; MC4R antagonist: -12; Beta2AR agonist: -80

Results for Cc1ccc(O)c(C2=Nc3ccccc3N=C(c3ccc([N+](=O)[O-])cc3)C2)c1 ?
TAAR1 ag: 41*; TAAR1 antag: 23; MC4R barr agon: 0; HTR2A ag: 11; MC4R antagonist: -6; Beta2AR agonist: -3

How did O=C(CCCOc1ccc(Cl)cc1)NCCc1ccccc1 do in these assays?
TAAR1 ag: 9; TAAR1 antag: 15; MC4R barr agon: -1; HTR2A ag: 2; MC4R antagonist: -2; Beta2AR agonist: -6

How did CCc1ccc([C@@H]2C[C@H]3[C@@H](CN2S(=O)(=O)c2ccc(C)cc2)C(=O)C[C@@H](c2cccc(Cl)c2)N3S(=O)(=O)c2ccc(C)cc2)cc1 do in these assays?
TAAR1 ag: 2; TAAR1 antag: -9; MC4R barr agon: 0; HTR2A ag: -4; MC4R antagonist: 8

How did Cc1ccccc1C(=O)Nc1ccc(N2CCCC2)cc1 do in these assays?
TAAR1 ag: 14; TAAR1 antag: 54*; MC4R barr agon: 2; HTR2A ag: -3; MC4R antagonist: 13; Beta2AR agonist: 0

What do the screens show for `CCOc1ccc(S(=O)(=O)NCCC(=O)N2CCN(C(C)=O)CC2)cc1`?
TAAR1 ag: 2; TAAR1 antag: -10; MC4R barr agon: -1; HTR2A ag: 2; MC4R antagonist: 7

Results for O=C(Nc1cccc(Cl)c1)N1CCc2ccccc2C1 ?
TAAR1 ag: 31; TAAR1 antag: 14; MC4R barr agon: 0; HTR2A ag: 2; MC4R antagonist: 6; Beta2AR agonist: -1

What do the screens show for `CCC(CO)Oc1cc(NCc2ccc(C)cc2)c2ncn(C(C)C)c2c1` (configuration not stated)?
TAAR1 ag: 6; TAAR1 antag: -5; MC4R barr agon: -1; HTR2A ag: 0; MC4R antagonist: 0; Beta2AR agonist: -3

Results for COc1cccc(-c2cnc(C(O)c3cccc(F)c3)[nH]2)c1 (configuration not stated) ?
TAAR1 ag: 4; TAAR1 antag: -13; MC4R barr agon: 1; HTR2A ag: 2; MC4R antagonist: 1

What do the screens show for `CCN1C(=O)[C@H]2[C@H]3CN=C(SCc4ccc(Cl)cc4)N3[C@@](C)(C(=O)OC)[C@H]2C1=O`?
TAAR1 ag: 6; TAAR1 antag: -5; MC4R barr agon: 1; HTR2A ag: 6; MC4R antagonist: 4; Beta2AR agonist: 6

How did CN1/C(=C/C(=O)c2nc(S(C)(=O)=O)ncc2Cl)C(C)(C)c2ccccc21 do in these assays?
MC4R barr agon: -4; HTR2A ag: -11; MC4R antagonist: -43; Beta2AR agonist: 48*

Results for O=C(CSC1=NCCS1)Nc1ccc(F)cc1 ?
TAAR1 ag: 11; TAAR1 antag: 0; MC4R barr agon: 0; HTR2A ag: 1; MC4R antagonist: -5; Beta2AR agonist: -3

How did COc1ccc(N2CCN(C(=O)c3cc(-c4cccs4)nc4ccccc34)CC2)cc1 do in these assays?
TAAR1 ag: 18; TAAR1 antag: 30; MC4R barr agon: 1; HTR2A ag: 0; MC4R antagonist: 1; Beta2AR agonist: 7

What do the screens show for `CCN(CC)S(=O)(=O)c1cc(NC(=O)c2cc(-c3ccccn3)nc3ccccc23)ccc1C`?
TAAR1 ag: 16; TAAR1 antag: 55*; MC4R barr agon: -1; HTR2A ag: -3; MC4R antagonist: 11; Beta2AR agonist: 9

What do the screens show for `Clc1c(Cl)c(Cl)c2n[nH]nc2c1Cl`?
TAAR1 ag: 18; TAAR1 antag: -10; MC4R barr agon: 0; HTR2A ag: 18*; MC4R antagonist: 14; Beta2AR agonist: -2

What do the screens show for `COc1cc(/C=N/Nc2nc3ccccc3[nH]2)ccc1O`?
TAAR1 ag: 42*; TAAR1 antag: 21; MC4R barr agon: -3; HTR2A ag: -2; MC4R antagonist: 4; Beta2AR agonist: -55

What do the screens show for `COc1cccc(/C=N/Nc2nc3ccccc3n3cnnc23)c1O`?
TAAR1 ag: 5; TAAR1 antag: -1; MC4R barr agon: -2; HTR2A ag: -5; MC4R antagonist: -16; Beta2AR agonist: 109*

Results for O=C(Nc1ccc(Cl)cc1)Nc1ccc(-c2cnco2)cc1 ?
TAAR1 ag: 47*; TAAR1 antag: 43; MC4R barr agon: 1; HTR2A ag: 8; MC4R antagonist: 4; Beta2AR agonist: 1

Results for Cc1ccc(NN=C2c3ccccc3-c3ccccc32)cc1 ?
TAAR1 ag: -1; TAAR1 antag: -2; MC4R barr agon: 8.4*; HTR2A ag: 0; MC4R antagonist: 14; Beta2AR agonist: 4

How did COc1ccc(-n2c(O)c(/C=N/NS(=O)(=O)c3cc(C)ccc3C)c3ccccc3c2=O)cc1OC do in these assays?
TAAR1 ag: 42*; TAAR1 antag: 50*; MC4R barr agon: 3; HTR2A ag: 2; MC4R antagonist: 18; Beta2AR agonist: -861

How did COc1ccccc1CCn1cnc(-c2cccc(F)c2)c1C(C)C do in these assays?
TAAR1 ag: 14; TAAR1 antag: 40

Results for COc1ccc(-c2ccc(C(=O)Nc3cccc(NS(C)(=O)=O)c3)c3occc23)c(C)c1 ?
TAAR1 ag: 3; TAAR1 antag: 71*; MC4R barr agon: 0; HTR2A ag: -1; MC4R antagonist: 11

How did Cc1ccc(C(=O)N2NC(c3ccc(F)cc3)C3C(=O)N(c4ccc(C)c(C)c4)C(=O)C32)cc1 (configuration not stated) do in these assays?
TAAR1 ag: 38*; TAAR1 antag: 5; MC4R barr agon: 2; HTR2A ag: 5; MC4R antagonist: -2; Beta2AR agonist: 14

Results for O=C(O)CCCN1C(=O)/C(=C\c2ccc(-c3nc4ccccc4s3)o2)SC1=S ?
TAAR1 ag: 14; TAAR1 antag: 26; MC4R barr agon: -3; HTR2A ag: -1; MC4R antagonist: 5; Beta2AR agonist: 53*

How did CCc1nc2ccc(C(=O)NCc3ccc4c(c3)OCO4)cn2c1N(CC)CCN(C)C do in these assays?
TAAR1 ag: 1; TAAR1 antag: -13; MC4R barr agon: -1; HTR2A ag: -11; MC4R antagonist: 21

Results for COC(=O)c1cc2ccc(OC)c(OC)c2c(=O)s1 ?
TAAR1 ag: 5; TAAR1 antag: 1; MC4R barr agon: 7; HTR2A ag: 1; MC4R antagonist: -8; Beta2AR agonist: 50*
